Legend:
L1210 [1] = test: Concentration that inhibits the proliferation of L1210 cells by 50%; assay type: functional, cell-based; details: Mus musculus
Outline: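 L1210 murine leukemia cells were incubated with drug at various concentrations for 60 min at 37 °C. Colonies were stained with tetrazolium and counted; cloning efficiency is 8-10%. IC50 is the drug concentration in the agar giving 50% fewer colonies.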

[2] = tested on: DNA topoisomerase 1 (Bos taurus); test: Concentration that produces 50% DNA cleavage mediated by topoisomerase I; neg= negative is no enzyme mediated DNA cleavage at the highest conc tested at 50 uM
L1210 [3] = test: Non-protein associated single strand breaks, measured after cell lysis in the absence of proteinase K treatment at 2 uM concentration of the compound; assay type: functional, Mus musculus
Outline: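 L1210 cells exposed to drug for 1 h, then alkaline elution. Cells lysed without proteinase K treatment to score single-strand breaks not bound to protein. Expressed as rad equivalents.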

L1210 [4] = test: Protein associated single strand breaks, measured after cell lysis and proteinase K treatment at 2 uM concentration of the compound; assay type: functional, Mus musculus
Outline: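 L1210 cells exposed to drug for 1 h, then alkaline elution. Lysis followed by proteinase K treatment to score protein-associated single-strand breaks. Expressed as rad equivalents.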

L1210 [5] = test: Protein associated single strand breaks, measured after cell lysis and proteinase K treatment at 20 uM concentration of the compound; assay type: functional, Mus musculus
Outline: (§1)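 L1210 cells were exposed to compound for 1 h and DNA strand breaks were measured by alkaline elution, expressed as rad equivalents. Protein-associated breaks were read after cell lysis plus proteinase K treatment. Non-protein-associated breaks were read after lysis without proteinase K.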

L1210 [6] = test: Non-protein associated single strand breaks, measured after cell lysis in the absence of proteinase K treatment at 20 uM concentration of the compound; assay type: functional, Mus musculus; outline: as §1
[7] = tested on: DNA topoisomerase 1 (Bos taurus); test: Concentration that produces 50% DNA cleavage mediated by DNA topoisomerase I
[8] = tested on: DNA topoisomerase 1 (Bos taurus); test: Concentration that produces 50% DNA cleavage mediated by DNA topoisomerase I; neg= negative is no enzyme mediated DNA cleavage at the highest conc tested at 50 uM
L1210 [9] = test: Non-protein associated single strand breaks, measured after cell lysis in the absence of proteinase K treatment at 10 uM concentration of the compound; assay type: functional, Mus musculus; outline: as §1
L1210 [10] = test: Protein associated single strand breaks, measured after cell lysis and proteinase K treatment at 10 uM concentration of the compound; assay type: functional, Mus musculus; outline: as §1
L1210 [11] = test: Protein associated single strand breaks, measured after cell lysis and proteinase K treatment at 35 uM concentration of the compound; assay type: functional, Mus musculus; outline: as §1
L1210 [12] = test: Non-protein associated single strand breaks, measured after cell lysis in the absence of proteinase K treatment at 3.5 uM concentration of the compound; assay type: functional, Mus musculus; outline: as §1
L1210 [13] = test: Non-protein associated single strand breaks, measured after cell lysis in the absence of proteinase K treatment at 35 uM concentration of the compound; assay type: functional, Mus musculus; outline: as §1

Row | SMILES | IC50 (L1210 [1]) | CC50 [8] | also measured
1 | CCC1(O)OCc2c1cc1n(c2=O)Cc2cc3ccccc3nc2-1 (configuration not stated) | > 5900 nM |  | CC50 [2]: Negative
2 | CC[C@@]1(O)C(=O)OCc2c1cc1n(c2=O)Cc2cc3ccccc3nc2-1 [CAMPTOTHECIN] | 14 nM |  | Radiation equivalent (L1210 [3]): 240; Radiation equivalent (L1210 [4]): 342
3 | C=C1CC(CC)(c2cc3n(c(=O)c2C)Cc2cc4ccccc4nc2-3)OC1=O (configuration not stated) | 94 nM |  | Radiation equivalent (L1210 [3]): <100; Radiation equivalent (L1210 [4]): <100; Radiation equivalent (L1210 [5]): <100; Radiation equivalent (L1210 [6]): 1360; CC50 [2]: Negative
4 | CC[C@@](O)(C(=O)O)c1cc2n(c(=O)c1CO)Cc1cc3ccccc3nc1-2 | 14 nM |  | CC50 [7]: 900 nM
5 | CC[C@@]1(OC(C)=O)C(=O)OCc2c1cc1n(c2=O)Cc2cc3ccccc3nc2-1 | 390 nM | Negative | 
6 | CC[C@H]1C(=O)OCc2c1cc1n(c2=O)Cc2cc3ccccc3nc2-1 | 590 nM | Negative | 
7 | CCC1OC(=O)c2c1cc1n(c2=O)Cc2cc3ccccc3nc2-1 (configuration not stated) | > 5900 nM | Negative | 
8 | CC[C@@]1(O)C(=O)NCc2c1cc1n(c2=O)Cc2cc3ccccc3nc2-1 | > 2000 nM | Negative | Radiation equivalent (L1210 [9]): <100; Radiation equivalent (L1210 [10]): <100
9 | CC[C@@](O)(C(=O)NC(C)C)c1cc2n(c(=O)c1CO)Cc1cc3ccccc3nc1-2 |  |  | CC50 [7]: 5000 nM
10 | CC[C@@]1(O)C(=O)SCc2c1cc1n(c2=O)Cc2cc3ccccc3nc2-1 | 2900 nM |  | CC50 [2]: Negative
11 | O=C1OCc2c1cc1n(c2=O)Cc2cc3ccccc3nc2-1 | > 5900 nM | Negative | 
12 | O=c1c2cocc2c(O)c2n1Cc1cc3ccccc3nc1-2 | 92 nM | Negative | Radiation equivalent (L1210 [11]): <100; Radiation equivalent (L1210 [12]): 175; Radiation equivalent (L1210 [13]): 1000
13 | CC[C@]1(O)c2cc3n(c(=O)c2COC1O)Cc1cc2ccccc2nc1-3 (some centres not stated) | 2700 nM | Negative | Radiation equivalent (L1210 [9]): <100; Radiation equivalent (L1210 [10]): <100

Reference: ChEMBL document CHEMBL1124433 (J Med Chem, 1989)
